Data from ChEMBL document CHEMBL3580617, “Discovery of Benzimidazole CYP11B2 Inhibitors with in Vivo Activity in Rhesus Monkeys” (ACS Med Chem Lett, 2015).
pIC50: −log10 of the molar value. The source made the active and inactive calls. The calls are words filed in the database; no cut-off is given here.

Columns and labels:
[1] = organism: Homo sapiens; test: Selectivity index, ratio of IC50 for CYP19 (unknown origin) to IC50 for human CYP11B2
[2] = Half life in rhesus monkey at 1 mg/kg, po or 0.5 mg/kg, iv by LC-MS/MS method; type: ADME, organism-based, Macaca mulatta; conditions: in vivo
[3] = tested on: V79; test: (§1) Inhibition of rhesus monkey CYP11B2 expressed in V79 cells incubated for 1 hr before 11-deoxycorticosterone substrate addition by HTRF-based assay; type: cell-based; conditions: Macaca mulatta
[4] = organism: Homo sapiens; test: Selectivity index, ratio of IC50 for human CYP11B1 to IC50 for human CYP11B2
Summary of the method: (§2)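 Human CYP11B2 and CYP11B1 inhibition was tested in cell-based assays. Selectivity was taken as the hCYP11B1 IC50 divided by the hCYP11B2 IC50.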

[5] = target: T1, Cytochrome P450 11B1, mitochondrial (Homo sapiens, UniProt P15538); test: Inhibition of human CYP11B1 expressed in V79 cells incubated for 1 hr before 11-deoxycortisol substrate addition by HTRF-based assay; type: cell-based; summary of the method: as §2
T1 sequence (P15538 whole entry): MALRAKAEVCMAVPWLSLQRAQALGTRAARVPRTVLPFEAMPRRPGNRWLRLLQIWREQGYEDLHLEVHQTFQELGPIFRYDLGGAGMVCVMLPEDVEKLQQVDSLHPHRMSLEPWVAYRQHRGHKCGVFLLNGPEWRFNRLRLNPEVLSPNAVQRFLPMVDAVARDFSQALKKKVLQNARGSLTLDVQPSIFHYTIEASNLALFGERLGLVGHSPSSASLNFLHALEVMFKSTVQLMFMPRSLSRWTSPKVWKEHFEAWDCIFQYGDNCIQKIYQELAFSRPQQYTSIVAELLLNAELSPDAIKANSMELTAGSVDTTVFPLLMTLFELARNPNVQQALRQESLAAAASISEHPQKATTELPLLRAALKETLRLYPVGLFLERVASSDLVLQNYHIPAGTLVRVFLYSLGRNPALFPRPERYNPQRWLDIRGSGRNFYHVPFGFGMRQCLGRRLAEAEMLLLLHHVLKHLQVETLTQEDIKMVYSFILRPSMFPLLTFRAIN

[6] = target: T2, Cytochrome P450 11B2, mitochondrial (Homo sapiens, UniProt P19099); test: Inhibition of human CYP11B2 expressed in V79 cells incubated for 1 hr before 11-deoxycorticosterone substrate addition by HTRF-based assay; type: cell-based; summary of the method: as §2
T2 sequence (P19099 whole entry): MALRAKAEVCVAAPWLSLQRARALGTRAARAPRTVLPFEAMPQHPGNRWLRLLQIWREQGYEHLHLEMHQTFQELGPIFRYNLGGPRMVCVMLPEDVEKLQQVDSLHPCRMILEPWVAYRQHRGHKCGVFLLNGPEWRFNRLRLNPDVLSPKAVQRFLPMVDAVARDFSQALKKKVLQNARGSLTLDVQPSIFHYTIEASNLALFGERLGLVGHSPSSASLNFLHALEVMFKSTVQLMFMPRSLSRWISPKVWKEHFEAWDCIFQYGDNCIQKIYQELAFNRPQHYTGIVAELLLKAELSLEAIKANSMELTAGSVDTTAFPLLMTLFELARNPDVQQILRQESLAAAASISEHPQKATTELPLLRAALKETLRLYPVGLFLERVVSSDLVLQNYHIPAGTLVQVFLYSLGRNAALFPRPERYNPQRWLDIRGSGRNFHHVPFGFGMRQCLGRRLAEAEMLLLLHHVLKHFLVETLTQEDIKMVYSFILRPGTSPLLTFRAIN

[7] = target: Cytochrome P450 2C9 (Homo sapiens, UniProt P11712); test: Inhibition of CYP2C9 (unknown origin); type: ADME
[8] = target: Sodium channel protein type 5 subunit alpha (Homo sapiens, UniProt Q14524); test: Block of Nav1.5 ion channel in functional assay (unknown origin)
[9] = target: T3, Alpha-2B adrenergic receptor (Homo sapiens, UniProt P18089); test: Inhibition of adrenergic alpha-2B receptor (unknown origin)
T3 sequence (P18089 whole entry): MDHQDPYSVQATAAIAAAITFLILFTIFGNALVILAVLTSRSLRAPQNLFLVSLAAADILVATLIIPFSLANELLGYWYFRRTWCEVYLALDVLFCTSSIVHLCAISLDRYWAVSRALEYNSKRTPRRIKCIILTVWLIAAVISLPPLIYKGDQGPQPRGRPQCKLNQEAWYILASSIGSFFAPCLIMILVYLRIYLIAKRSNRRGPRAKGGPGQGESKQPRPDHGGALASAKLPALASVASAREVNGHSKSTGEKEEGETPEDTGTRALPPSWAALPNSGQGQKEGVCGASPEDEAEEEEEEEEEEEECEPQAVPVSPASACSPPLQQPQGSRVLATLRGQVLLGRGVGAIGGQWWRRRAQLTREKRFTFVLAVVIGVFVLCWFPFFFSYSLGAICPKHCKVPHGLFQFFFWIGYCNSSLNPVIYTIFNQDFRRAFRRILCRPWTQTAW
Summary of the method: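 Binding activity was profiled across a panel of 114 receptors, enzymes and ion channels, with an IC50 determined against any target that was hit.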

[10] = target: Voltage-dependent L-type calcium channel subunit alpha-1C (Homo sapiens, UniProt Q13936); test: Block of Cav1.2 ion channel in functional assay (unknown origin)
[11] = tested on: Rhesus monkey; test: Increase in 11-deoxycortisol levels in low sodium diet fed rhesus monkey up to 0.3 mg/kg, iv followed by 0.3 mg/kg ACTH dosing and measured 30 mins to 180 mins post ACTH administration by UPLC coupled with tandem mass spectrometry; type: functional, organism-based; conditions: Macaca mulatta
Summary of the method: (§3)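 Anesthetized rhesus monkeys were given i.v. doses from 0.001 to 0.3 mg/kg. Plasma aldosterone and 11-deoxycortisol were quantified by LC-MS at time points up to 180 min postdose, and AUCs were determined for each. Plasma drug was measured at 90 min postdose. Free (unbound) concentrations were calculated from the measured fraction unbound in rhesus plasma.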

[12] = tested on: Rhesus monkey; test: Reduction in aldosterone levels in low sodium diet fed rhesus monkey at 0.01 mg/kg, iv followed by 0.3 mg/kg ACTH dosing and measured 30 mins to 180 mins post ACTH administration by UPLC coupled with tandem mass spectrometry; type: functional, Macaca mulatta; summary of the method: as §3
[13] = tested on: Rhesus monkey; test: Reduction in aldosterone levels in low sodium diet fed rhesus monkey at 0.3 mg/kg, iv followed by 0.3 mg/kg ACTH dosing and measured 30 mins to 180 mins post ACTH administration by UPLC coupled with tandem mass spectrometry; type: functional; conditions: Macaca mulatta; summary of the method: as §3
[14] = as §1; type: cell-based, Macaca mulatta
[15] = tested on: Rhesus monkey; test: Reduction in aldosterone levels in low sodium diet fed rhesus monkey at 0.01 to 0.3 mg/kg, iv followed by 0.3 mg/kg ACTH dosing and measured 30 mins to 180 mins post ACTH administration by UPLC coupled with tandem mass spectrometry; type: functional, organism-based; conditions: Macaca mulatta; 0.001 to 0.3 mg/kg; in the assay text read “0.001 to 0.3 mg/kg” for “0.01 to 0.3 mg/kg”; summary of the method: as §3
[16] = Inhibition of rhesus monkey CYP11B1; parameters: species or system Macaca mulatta
[17] = tested on: Rhesus monkey; test: […] in 11-deoxycortisol levels in low sodium diet fed rhesus monkey at free plasma concentration up to 27 nM dosed at 0.01 to 0.3 mg/kg, iv followed by 0.3 mg/kg ACTH dosing and measured 90 mins post ACTH administration by UPLC coupled with tandem mass spectrometry; type: functional, organism-based; conditions: Macaca mulatta; summary of the method: as §3

Chain of Cytochrome P450 2C9 (P11712 whole entry): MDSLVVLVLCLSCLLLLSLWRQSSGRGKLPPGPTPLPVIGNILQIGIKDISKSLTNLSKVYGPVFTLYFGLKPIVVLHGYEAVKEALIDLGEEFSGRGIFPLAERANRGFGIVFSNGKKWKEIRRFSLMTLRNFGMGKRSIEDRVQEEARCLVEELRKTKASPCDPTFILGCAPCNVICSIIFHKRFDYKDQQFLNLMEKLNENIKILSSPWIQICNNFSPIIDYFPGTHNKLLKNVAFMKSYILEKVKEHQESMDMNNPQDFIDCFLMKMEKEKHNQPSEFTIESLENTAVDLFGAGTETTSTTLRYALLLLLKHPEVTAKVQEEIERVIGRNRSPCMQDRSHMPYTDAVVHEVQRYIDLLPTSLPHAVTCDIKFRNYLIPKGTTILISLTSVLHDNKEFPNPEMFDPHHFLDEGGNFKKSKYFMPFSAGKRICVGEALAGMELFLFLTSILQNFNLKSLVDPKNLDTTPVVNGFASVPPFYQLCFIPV
Chain of Sodium channel protein type 5 subunit alpha (Q14524 whole entry): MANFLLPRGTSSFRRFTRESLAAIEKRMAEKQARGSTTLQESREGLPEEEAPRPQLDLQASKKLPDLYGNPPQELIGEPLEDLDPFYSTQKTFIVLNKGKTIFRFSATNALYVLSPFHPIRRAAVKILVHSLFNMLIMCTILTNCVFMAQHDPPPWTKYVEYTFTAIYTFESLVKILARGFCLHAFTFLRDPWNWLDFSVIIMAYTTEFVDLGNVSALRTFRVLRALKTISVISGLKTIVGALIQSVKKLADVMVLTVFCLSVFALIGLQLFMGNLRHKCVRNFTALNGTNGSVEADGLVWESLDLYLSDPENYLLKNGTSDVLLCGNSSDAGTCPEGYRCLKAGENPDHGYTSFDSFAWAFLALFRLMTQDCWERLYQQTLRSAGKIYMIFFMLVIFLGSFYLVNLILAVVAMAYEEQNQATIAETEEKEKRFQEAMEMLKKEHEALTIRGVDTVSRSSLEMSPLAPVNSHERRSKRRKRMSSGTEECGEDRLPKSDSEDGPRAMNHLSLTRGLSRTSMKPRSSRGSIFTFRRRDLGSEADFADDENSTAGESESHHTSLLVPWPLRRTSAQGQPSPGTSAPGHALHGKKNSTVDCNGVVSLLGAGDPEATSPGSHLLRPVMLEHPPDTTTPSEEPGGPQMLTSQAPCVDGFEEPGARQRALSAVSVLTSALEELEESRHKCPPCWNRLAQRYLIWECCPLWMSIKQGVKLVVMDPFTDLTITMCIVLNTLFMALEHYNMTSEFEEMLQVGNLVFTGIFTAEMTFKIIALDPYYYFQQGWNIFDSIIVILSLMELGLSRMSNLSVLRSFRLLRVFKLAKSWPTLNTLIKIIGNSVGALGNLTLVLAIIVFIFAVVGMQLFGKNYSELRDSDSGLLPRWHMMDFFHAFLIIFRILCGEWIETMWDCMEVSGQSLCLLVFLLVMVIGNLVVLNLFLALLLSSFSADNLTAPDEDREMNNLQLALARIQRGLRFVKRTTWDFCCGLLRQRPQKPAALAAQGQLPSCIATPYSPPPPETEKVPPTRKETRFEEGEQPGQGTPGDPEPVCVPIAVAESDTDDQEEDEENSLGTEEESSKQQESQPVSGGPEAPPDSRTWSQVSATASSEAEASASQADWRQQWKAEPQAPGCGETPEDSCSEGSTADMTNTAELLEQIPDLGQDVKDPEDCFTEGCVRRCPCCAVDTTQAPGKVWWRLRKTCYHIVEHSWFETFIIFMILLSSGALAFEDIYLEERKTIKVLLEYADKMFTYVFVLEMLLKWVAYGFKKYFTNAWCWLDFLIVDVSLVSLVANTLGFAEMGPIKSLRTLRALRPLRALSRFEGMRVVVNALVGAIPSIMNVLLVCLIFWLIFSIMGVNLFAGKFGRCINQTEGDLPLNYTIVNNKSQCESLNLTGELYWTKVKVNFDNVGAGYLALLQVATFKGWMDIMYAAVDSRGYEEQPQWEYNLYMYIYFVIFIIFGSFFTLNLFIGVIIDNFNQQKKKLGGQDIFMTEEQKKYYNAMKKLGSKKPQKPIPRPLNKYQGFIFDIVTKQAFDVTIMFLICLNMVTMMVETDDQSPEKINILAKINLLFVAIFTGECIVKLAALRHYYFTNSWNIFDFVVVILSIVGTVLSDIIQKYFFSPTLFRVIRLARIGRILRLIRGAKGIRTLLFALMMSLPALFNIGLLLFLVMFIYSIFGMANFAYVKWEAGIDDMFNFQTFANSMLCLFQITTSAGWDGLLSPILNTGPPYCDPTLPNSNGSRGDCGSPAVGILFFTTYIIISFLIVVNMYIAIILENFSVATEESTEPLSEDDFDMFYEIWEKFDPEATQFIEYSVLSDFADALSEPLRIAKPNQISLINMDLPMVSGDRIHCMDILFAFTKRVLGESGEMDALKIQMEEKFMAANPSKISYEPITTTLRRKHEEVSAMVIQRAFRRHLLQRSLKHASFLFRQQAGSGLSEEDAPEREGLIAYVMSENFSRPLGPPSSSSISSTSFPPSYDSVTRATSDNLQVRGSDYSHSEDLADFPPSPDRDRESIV
Chain of Voltage-dependent L-type calcium channel subunit alpha-1C (Q13936 whole entry): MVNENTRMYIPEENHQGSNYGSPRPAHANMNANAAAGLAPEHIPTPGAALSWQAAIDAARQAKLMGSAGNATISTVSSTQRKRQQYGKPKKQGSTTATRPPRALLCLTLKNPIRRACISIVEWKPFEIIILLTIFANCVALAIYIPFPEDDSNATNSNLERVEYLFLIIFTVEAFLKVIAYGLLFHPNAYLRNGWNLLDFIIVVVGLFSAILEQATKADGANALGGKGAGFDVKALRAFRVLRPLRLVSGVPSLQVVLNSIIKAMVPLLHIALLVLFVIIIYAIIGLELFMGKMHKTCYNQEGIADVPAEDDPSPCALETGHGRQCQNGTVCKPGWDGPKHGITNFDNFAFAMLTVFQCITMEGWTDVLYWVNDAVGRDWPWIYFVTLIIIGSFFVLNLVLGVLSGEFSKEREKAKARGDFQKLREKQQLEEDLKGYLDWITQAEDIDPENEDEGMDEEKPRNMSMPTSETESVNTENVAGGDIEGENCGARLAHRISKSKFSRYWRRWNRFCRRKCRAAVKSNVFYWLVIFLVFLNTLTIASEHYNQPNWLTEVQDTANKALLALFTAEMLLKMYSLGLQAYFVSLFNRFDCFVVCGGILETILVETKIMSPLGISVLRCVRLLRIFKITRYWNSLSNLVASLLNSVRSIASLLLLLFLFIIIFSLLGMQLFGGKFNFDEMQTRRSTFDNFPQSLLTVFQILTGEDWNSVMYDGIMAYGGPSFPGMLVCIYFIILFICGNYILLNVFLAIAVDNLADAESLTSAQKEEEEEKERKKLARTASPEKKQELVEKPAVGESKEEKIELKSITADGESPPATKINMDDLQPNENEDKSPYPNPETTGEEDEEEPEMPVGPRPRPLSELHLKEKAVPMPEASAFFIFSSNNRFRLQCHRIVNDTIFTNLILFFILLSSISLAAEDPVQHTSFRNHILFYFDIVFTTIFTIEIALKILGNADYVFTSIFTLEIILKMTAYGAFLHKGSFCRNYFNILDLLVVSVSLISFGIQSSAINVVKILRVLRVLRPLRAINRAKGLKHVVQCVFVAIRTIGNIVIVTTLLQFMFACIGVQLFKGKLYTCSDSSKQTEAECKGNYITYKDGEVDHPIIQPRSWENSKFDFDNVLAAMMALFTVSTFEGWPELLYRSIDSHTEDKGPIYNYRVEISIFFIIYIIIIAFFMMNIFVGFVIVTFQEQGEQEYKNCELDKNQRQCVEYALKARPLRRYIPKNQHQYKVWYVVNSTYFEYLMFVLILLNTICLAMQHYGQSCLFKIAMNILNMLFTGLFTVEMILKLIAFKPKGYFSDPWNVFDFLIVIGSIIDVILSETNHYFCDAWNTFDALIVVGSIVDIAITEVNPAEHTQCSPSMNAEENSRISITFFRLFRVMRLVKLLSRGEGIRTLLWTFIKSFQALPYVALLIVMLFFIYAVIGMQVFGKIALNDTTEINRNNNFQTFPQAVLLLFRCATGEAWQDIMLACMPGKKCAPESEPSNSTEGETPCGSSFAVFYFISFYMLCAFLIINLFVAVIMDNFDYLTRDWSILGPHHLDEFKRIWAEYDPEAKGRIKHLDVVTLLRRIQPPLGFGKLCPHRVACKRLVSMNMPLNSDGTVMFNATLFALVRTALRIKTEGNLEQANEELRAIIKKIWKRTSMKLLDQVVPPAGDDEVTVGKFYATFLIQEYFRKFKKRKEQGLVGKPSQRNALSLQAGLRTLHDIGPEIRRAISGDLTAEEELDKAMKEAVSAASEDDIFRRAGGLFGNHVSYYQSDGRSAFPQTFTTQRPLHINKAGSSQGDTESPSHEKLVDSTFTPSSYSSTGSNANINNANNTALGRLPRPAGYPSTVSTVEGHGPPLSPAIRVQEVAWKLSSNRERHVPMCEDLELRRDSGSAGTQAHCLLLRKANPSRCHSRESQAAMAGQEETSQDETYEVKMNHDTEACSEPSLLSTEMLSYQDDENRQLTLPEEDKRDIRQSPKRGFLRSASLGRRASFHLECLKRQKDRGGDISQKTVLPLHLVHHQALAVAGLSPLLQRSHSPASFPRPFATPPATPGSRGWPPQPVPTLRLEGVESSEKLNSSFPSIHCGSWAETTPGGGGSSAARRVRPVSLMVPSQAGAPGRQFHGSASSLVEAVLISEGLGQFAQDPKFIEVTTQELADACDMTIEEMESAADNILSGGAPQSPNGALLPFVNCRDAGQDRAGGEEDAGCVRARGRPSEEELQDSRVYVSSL

Ratio IC50 [1] | half-life [2] [h] | Ratio IC50 [4] | pIC50 [5] | pIC50 [6] | inhibition (INH) [7] | pIC50 [9] | pIC50 [14] | pIC50 [16] | SMILES | inhibition [3] | pIC50 [8] | pIC50 [10] | Activity [11] | inhibition (INH) [12] [%] | inhibition in vivo at 0.3 mg/kg [13] [%] | inhibition [15] | inhibition [17]
500 | 7.4 | 93 | 6.36 | 8.33 | Not Active | 5.60 |  |  | Fc1cncc(-c2nc3cc(F)c(F)cc3n2C2CC2)c1 | Active | < 4.52 | < 4.52 |  |  |  |  | 
 |  |  |  |  | Not Active |  | 9.52 | 7.39 | CC(C)(O)c1cncc(-c2nc3ccc(F)cc3n2C2CC2)c1 [MSD-CYP11B2] |  |  |  | inactive | 62 | 95 | Dose-dependent effect | inactive
